Data: ChEMBL document CHEMBL1212900, “Falcipain inhibitors: optimization studies of the 2-pyrimidinecarbonitrile lead series” (J Med Chem, 2010)

Assay: Inhibition of Plasmodium falciparum falcipain-3 expressed in Escherichia coli
Outline: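 Refolded recombinant enzyme from E. coli, 2 nM, in 100 mM sodium acetate pH 5.5 with 500 μM CHAPS and 10 mM DTT, DMSO up to 1%. H-D-Val-Leu-Arg-AFC at 150 μM final. Reaction started by enzyme addition; fluorescence monitored 1 h at room temperature. IC50 derived from percent activity plotted against inhibitor concentration.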
`CC(C)CN(NC(=O)c1ccc2sccc2c1)c1nc(C#N)ncc1Br` gave an IC50 of 154 nM.
In the case of `CC(C)CN(NC(=O)c1cc2ccccc2[nH]1)c1nc(C#N)ncc1Br`, the IC50 is reported as 641 nM.
Work on `CC(C)(C)OC(=O)NN(CC1CC=CC1)c1nc(C#N)ncc1Br` yielded an IC50 of 35 nM.
`CC(C)(C)OC(=O)NN(CC1CC=CCC1)c1nc(C#N)ncc1Br` (stereo not drawn) showed an IC50 of 41 nM.
Work on `CC(C)(C)OC(=O)NN(CCC1C=CCC1)c1nc(C#N)ncc1Br` (stereo not drawn) yielded an IC50 of 311 nM.
In the case of `CC(C)(C)OC(=O)NN(c1nc(C#N)ncc1Br)C1CCC1`, the IC50 is reported as 297 nM.
In the case of `CC(C)(C)OC(=O)NN(c1nc(C#N)ncc1Br)C1CCCC1`, the IC50 is reported as 56 nM.
Work on `CC(C)(C)OC(=O)NN(c1nc(C#N)ncc1Br)C1CCCCC1` yielded an IC50 of 8 nM.
`CC(C)CN(NC(=O)c1cc2cc(OCc3ccccc3)ccc2[nH]1)c1nc(C#N)ncc1Br` gave an IC50 of 4650 nM.
In the case of `Cc1c(C(=O)NN(CC(C)C)c2nc(C#N)ncc2Br)n(C)c2ccccc12`, the IC50 is reported as 311 nM.
`CC(C)CN(NC(=O)c1cccc2cc[nH]c12)c1nc(C#N)ncc1Br` gave an IC50 of 342 nM.
`CC(C)CN(NC(=O)c1onc2ccccc12)c1nc(C#N)ncc1Br` showed an IC50 greater than 10000 nM.
`CC(C)(C)OC(=O)NN(c1nc(C#N)ncc1Br)C1CCCC1(C)C` (stereo not drawn) showed an IC50 of 447 nM.
For `CC1CCC(N(NC(=O)OC(C)(C)C)c2nc(C#N)ncc2Br)C1` (stereo not drawn), the IC50 was 53 nM.
In the case of `CC(C)(C)OC(=O)NN(c1nc(C#N)ncc1Br)C1CC=CC1`, the IC50 is reported as 21 nM.
`CC(C)(C)OC(=O)NN(CC1CCCO1)c1nc(C#N)ncc1Br` (stereo not drawn) gave an IC50 of 112 nM.
In the case of `CC(C)CN(NC(=O)c1nc2ccccc2s1)c1nc(C#N)ncc1Cl`, the IC50 is reported as 112 nM.
Compound `CC(C)CN(NC(=O)c1ccc2[nH]cnc2c1)c1nc(C#N)ncc1Cl` has an IC50 of 93 nM.
Compound `Cc1nc2cc(C(=O)NN(CC(C)C)c3nc(C#N)ncc3Br)ccc2[nH]1` has an IC50 of 27 nM.
With `CC(C)CN(NC(=O)c1ccc2[nH]nnc2c1)c1nc(C#N)ncc1Br` the IC50 was 40 nM.
`Cc1c(C(=O)NN(CC(C)C)c2nc(C#N)ncc2Br)oc2cccnc12` showed an IC50 of 73 nM.
`CC1OCCC1N(NC(=O)OC(C)(C)C)c1nc(C#N)ncc1Br` (stereo not drawn) gave an IC50 of 98 nM.
For `CC(C)(C)OC(=O)NN(CC1CCOCC1)c1nc(C#N)ncc1Br`, the IC50 was 85 nM.
`CC(C)(C)OC(=O)NN(Cc1ccco1)c1nc(C#N)ncc1Br` showed an IC50 of 140 nM.
`CC(C)(C)OC(=O)NN(Cc1ccoc1)c1nc(C#N)ncc1Br` gave an IC50 of 183 nM.
Work on `CC(C)(C)OC(=O)NN(c1nc(C#N)ncc1Br)C1CCOCC1` yielded an IC50 of 28 nM.
`CC(C)CN(NC(=O)c1cccc2c1Cc1ccccc1-2)c1nc(C#N)ncc1Br` gave an IC50 of 329 nM.
Work on `CC(C)CN(NC(=O)c1cccc2c1-c1ccccc1C2=O)c1nc(C#N)ncc1Br` yielded an IC50 of 67 nM.
In the case of `CC(C)CN(NC(=O)c1cccc2c1C(=O)c1ccccc1-2)c1nc(C#N)ncc1Br`, the IC50 is reported as 831 nM.
Compound `CC(C)CN(NC(=O)c1ccc(-c2ccccc2)cc1)c1nc(C#N)ncc1Br` has an IC50 of 1460 nM.
Work on `CC(C)(C)OC(=O)NN(c1nc(C#N)ncc1Br)C1CCN(C(=O)OCc2ccccc2)CC1` yielded an IC50 of 38 nM.
Work on `CC(C)(C)OC(=O)NN(c1nc(C#N)ncc1Br)C1CCN(C(=O)OC(C)(C)C)CC1` yielded an IC50 of 135 nM.
Compound `CC(C)N1CCC(N(NC(=O)OC(C)(C)C)c2nc(C#N)ncc2Br)CC1` has an IC50 of 5240 nM.
`CC(=O)N1CCC(N(NC(=O)OC(C)(C)C)c2nc(C#N)ncc2Br)CC1` gave an IC50 of 33 nM.
In the case of `CC(=O)N[C@H]1CC[C@H](N(NC(=O)OC(C)(C)C)c2nc(C#N)ncc2Br)CC1`, the IC50 is reported as 67 nM.
Work on `CC(C)CN(NC(=O)c1ccc(C(=O)c2ccccc2)cc1)c1nc(C#N)ncc1Br` yielded an IC50 of 115 nM.
In the case of `CC(C)CN(NC(=O)c1ccc(Oc2ccccc2)cc1)c1nc(C#N)ncc1Br`, the IC50 is reported as 896 nM.
Compound `CC(C)CN(NC(=O)c1cccc(Oc2ccccc2)c1)c1nc(C#N)ncc1Br` has an IC50 of 116 nM.
`CC(C)CN(NC(=O)c1ccccc1Oc1ccccc1)c1nc(C#N)ncc1Br` gave an IC50 of 66 nM.
Work on `CC(C)CN(NC(=O)c1cccc(-c2ccccc2)c1)c1nc(C#N)ncc1Br` yielded an IC50 of 37 nM.
In the case of `CC(C)CN(NC(=O)c1ccc(Cc2ccccc2)cc1)c1nc(C#N)ncc1Cl`, the IC50 is reported as 962 nM.

Assay: Inhibition of Plasmodium falciparum falcipain-2 expressed in Escherichia coli
Outline: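 Recombinant E. coli-expressed, refolded enzyme at 0.25 nM in 100 mM sodium acetate pH 5.5, 500 μM CHAPS, 10 mM DTT, DMSO ≤1%. Substrate H-D-Val-Leu-Arg-AFC at 30 μM final. Inhibitor dilutions mixed with substrate, enzyme added last; fluorescence followed 1 h at room temperature. IC50 from percent activity versus concentration.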
In the case of `CC(C)CN(NC(=O)OC(C)(C)C)c1nc(Cl)ncc1C#N`, the IC50 is reported as 4530 nM.
`CC(C)CN(NC(=O)c1ccc2sccc2c1)c1nc(C#N)ncc1Br` gave an IC50 of 1 nM.
In the case of `CC(C)CN(NC(=O)c1cc2ccccc2[nH]1)c1nc(C#N)ncc1Br`, the IC50 is reported as 15 nM.
`CC(C)(C)OC(=O)NN(CC1CC=CC1)c1nc(C#N)ncc1Br` showed an IC50 of 2 nM.
Compound `CC(C)(C)OC(=O)NN(CC1CC=CCC1)c1nc(C#N)ncc1Br` (stereo not drawn) has an IC50 of 2 nM.
With `CC(C)(C)OC(=O)NN(CCC1C=CCC1)c1nc(C#N)ncc1Br` (stereo not drawn) the IC50 was 12 nM.
`CC(C)(C)OC(=O)NN(c1nc(C#N)ncc1Br)C1CCC1` showed an IC50 of 13 nM.
With `CC(C)(C)OC(=O)NN(c1nc(C#N)ncc1Br)C1CCCC1` the IC50 was 9 nM.
Compound `CC(C)(C)OC(=O)NN(c1nc(C#N)ncc1Br)C1CCCCC1` has an IC50 of 1 nM.
With `CC(C)CN(NC(=O)c1cc2cc(OCc3ccccc3)ccc2[nH]1)c1nc(C#N)ncc1Br` the IC50 was 103 nM.
With `Cc1c(C(=O)NN(CC(C)C)c2nc(C#N)ncc2Br)n(C)c2ccccc12` the IC50 was 4 nM.
In the case of `CC(C)CN(NC(=O)c1cccc2cc[nH]c12)c1nc(C#N)ncc1Br`, the IC50 is reported as 3 nM.
`CC(C)CN(NC(=O)c1onc2ccccc12)c1nc(C#N)ncc1Br` showed an IC50 of 604 nM.
`CC(C)(C)OC(=O)NN(c1nc(C#N)ncc1Br)C1CCCC1(C)C` (stereo not drawn) gave an IC50 of 34 nM.
For `CC1CCC(N(NC(=O)OC(C)(C)C)c2nc(C#N)ncc2Br)C1` (stereo not drawn), the IC50 was 3 nM.
`CC(C)(C)OC(=O)NN(c1nc(C#N)ncc1Br)C1CC=CC1` showed an IC50 of 2 nM.
`CC(C)(C)OC(=O)NN(CC1CCCO1)c1nc(C#N)ncc1Br` (stereo not drawn) gave an IC50 of 14 nM.
In the case of `CC(C)CN(NC(=O)c1nc2ccccc2s1)c1nc(C#N)ncc1Cl`, the IC50 is reported as 2 nM.
`CC(C)CN(NC(=O)c1ccc2[nH]cnc2c1)c1nc(C#N)ncc1Cl` showed an IC50 of 0.5 nM.
For `Cc1nc2cc(C(=O)NN(CC(C)C)c3nc(C#N)ncc3Br)ccc2[nH]1`, the IC50 was 0.2 nM.
Compound `CC(C)CN(NC(=O)c1ccc2[nH]nnc2c1)c1nc(C#N)ncc1Br` has an IC50 of 0.2 nM.
Compound `Cc1c(C(=O)NN(CC(C)C)c2nc(C#N)ncc2Br)oc2cccnc12` has an IC50 of 2 nM.
Work on `CC1OCCC1N(NC(=O)OC(C)(C)C)c1nc(C#N)ncc1Br` (stereo not drawn) yielded an IC50 of 7 nM.
Compound `CC(C)(C)OC(=O)NN(CC1CCOCC1)c1nc(C#N)ncc1Br` has an IC50 of 8 nM.
`CC(C)(C)OC(=O)NN(Cc1ccco1)c1nc(C#N)ncc1Br` showed an IC50 of 8 nM.
`CC(C)(C)OC(=O)NN(Cc1ccoc1)c1nc(C#N)ncc1Br` gave an IC50 of 60 nM.
Work on `CC(C)(C)OC(=O)NN(c1nc(C#N)ncc1Br)C1CCOCC1` yielded an IC50 of 2 nM.
For `CC(C)CN(NC(=O)c1cccc2c1Cc1ccccc1-2)c1nc(C#N)ncc1Br`, the IC50 was 4 nM.
`CC(C)CN(NC(=O)c1cccc2c1-c1ccccc1C2=O)c1nc(C#N)ncc1Br` gave an IC50 of 2 nM.
In the case of `CC(C)CN(NC(=O)c1cccc2c1C(=O)c1ccccc1-2)c1nc(C#N)ncc1Br`, the IC50 is reported as 25 nM.
With `CC(C)CN(NC(=O)c1ccc(-c2ccccc2)cc1)c1nc(C#N)ncc1Br` the IC50 was 28 nM.
In the case of `CC(C)(C)OC(=O)NN(c1nc(C#N)ncc1Br)C1CCN(C(=O)OCc2ccccc2)CC1`, the IC50 is reported as 2 nM.
`CC(C)(C)OC(=O)NN(c1nc(C#N)ncc1Br)C1CCN(C(=O)OC(C)(C)C)CC1` gave an IC50 of 26 nM.
In the case of `CC(C)N1CCC(N(NC(=O)OC(C)(C)C)c2nc(C#N)ncc2Br)CC1`, the IC50 is reported as 902 nM.
In the case of `CC(=O)N1CCC(N(NC(=O)OC(C)(C)C)c2nc(C#N)ncc2Br)CC1`, the IC50 is reported as less than 0.5 nM.
With `CC(=O)N[C@H]1CC[C@H](N(NC(=O)OC(C)(C)C)c2nc(C#N)ncc2Br)CC1` the IC50 was 7 nM.
`CC(C)CN(NC(=O)c1ccc(C(=O)c2ccccc2)cc1)c1nc(C#N)ncc1Br` gave an IC50 of 3 nM.
For `CC(C)CN(NC(=O)c1ccc(Oc2ccccc2)cc1)c1nc(C#N)ncc1Br`, the IC50 was 8 nM.
Work on `CC(C)CN(NC(=O)c1cccc(Oc2ccccc2)c1)c1nc(C#N)ncc1Br` yielded an IC50 of 4 nM.
Work on `CC(C)CN(NC(=O)c1ccccc1Oc1ccccc1)c1nc(C#N)ncc1Br` yielded an IC50 of 5 nM.
Work on `CC(C)CN(NC(=O)c1cccc(-c2ccccc2)c1)c1nc(C#N)ncc1Br` yielded an IC50 of 1 nM.
With `CC(C)CN(NC(=O)c1ccc(Cc2ccccc2)cc1)c1nc(C#N)ncc1Cl` the IC50 was 18 nM.
